Measurements reported in ChEMBL document CHEMBL1156144, “Biaryl ethers as novel non-nucleoside reverse transcriptase inhibitors with improved potency against key mutant viruses” (J Med Chem, 2009).

Experiments:
[1] = Inhibition of RNA-dependent DNA polymerase activity of wild type HIV reverse transcriptase assessed as BrdU incorporation by standard ECL assay; design: species or system Human immunodeficiency virus
Outline: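 Purified recombinant wild-type RT polymerase activity was measured using a 500-nt heteropolymeric RNA template and a biotinylated DNA primer. BrdU incorporation was detected with a ruthenylated anti-BrdU antibody by electrochemiluminescence. Ki is the geometric mean of at least two determinations, each within 25% of the mean.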

[2] = molecular target: Human immunodeficiency virus type 1 reverse transcriptase (Human immunodeficiency virus 1, UniProt Q72547, K103N); experiment: Inhibition of RNA-dependent DNA polymerase activity of recombinant HIV reverse transcriptase K103N mutant assessed as BrdU incorporation by standard ECL assay
[3] = system: Human immunodeficiency virus; experiment: Antiviral activity against wild type HIV H9-3B infected in human MT2 cells assessed as inhibition of viral replication measuring p24 level after 3 days in presence of 10% fetal bovine serum; format: functional; conditions: Human immunodeficiency virus 1, MT2, Serum; read-out: CIC95
Outline: (§1)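 Multiple-cycle spread assay in MT2 cells with wild-type H9IIIB virus. Cells were infected overnight at moi ≈ 0.01 without compound, washed, then cultured 3 days across varying compound concentrations in RPMI 1640 with 10% FBS or 50% NHS. p24 was measured in supernatants. CIC95 is the lowest concentration inhibiting replication ≥95%, as the geometric mean of ≥2 determinations.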

[4] = system: Human immunodeficiency virus; experiment: Antiviral activity against wild type HIV H9-3B infected in human MT2 cells assessed as inhibition of viral replication measuring p24 level after 3 days in presence of 50% normal human serum; format: functional; conditions: Human immunodeficiency virus 1, H9-3B, 72 h, read-out: CIC95; outline: as §1
[5] = system: Human immunodeficiency virus; experiment: Antiviral activity against HIV with reverse transcriptase K103N mutant infected in human MT2 cells assessed as inhibition of viral replication measuring p24 level after 3 days in presence of 10% fetal bovine serum; format: functional; conditions: Human immunodeficiency virus 1, MT2, Serum, 72 h; read-out: CIC95
Outline: (§2)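 Multiple-cycle replication (Spread) assay in MT2 cells with H9IIIB-background mutant virus. Cells were infected overnight at moi ≈ 0.01 without compound, washed, then cultured 3 days across a range of compound concentrations in medium with 10% FBS. p24 was measured in supernatants. CIC95 is the lowest concentration inhibiting replication by ≥95%, reported as the geometric mean of ≥2 determinations.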

[6] = system: Human immunodeficiency virus; experiment: Antiviral activity against HIV with reverse transcriptase Y181C mutant infected in human MT2 cells assessed as inhibition of viral replication measuring p24 level after 3 days in presence of 10% fetal bovine serum; format: functional; conditions: Human immunodeficiency virus 1, MT2, Serum, 72 h; read-out: CIC95; outline: as §2
[7] = system: Human immunodeficiency virus; experiment: Antiviral activity against HIV with reverse transcriptase K103N/Y181C double mutant infected in human MT2 cells assessed as inhibition of viral replication measuring p24 level after 3 days in presence of 10% fetal bovine serum; format: functional; conditions: Human immunodeficiency virus 1, MT2, Serum, 72 h; read-out: CIC95; outline: as §2
[8] = system: Human immunodeficiency virus; experiment: Antiviral activity against HIV with reverse transcriptase MDRC4 mutant assessed as inhibition of viral replication; format: functional, organism-based; conditions: Human immunodeficiency virus 1
[9] = system: Human immunodeficiency virus; experiment: Antiviral activity against HIV with reverse transcriptase CNDO mutant assessed as inhibition of viral replication; format: functional, organism-based; conditions: Human immunodeficiency virus 1
[10] = system: Human immunodeficiency virus; experiment: Antiviral activity against HIV with reverse transcriptase L100I mutant assessed as inhibition of viral replication; format: functional, organism-based; conditions: Human immunodeficiency virus 1
[11] = system: Human immunodeficiency virus; experiment: Antiviral activity against HIV with reverse transcriptase K103N mutant assessed as inhibition of viral replication; format: functional, organism-based; conditions: Human immunodeficiency virus 1
[12] = system: Human immunodeficiency virus; experiment: Antiviral activity against HIV with reverse transcriptase Y181C mutant assessed as inhibition of viral replication; format: functional, organism-based; conditions: Human immunodeficiency virus 1
[13] = system: Human immunodeficiency virus; experiment: Antiviral activity against HIV with reverse transcriptase Y188L mutant assessed as inhibition of viral replication; format: functional, organism-based; conditions: Human immunodeficiency virus 1
[14] = system: Human immunodeficiency virus; experiment: Antiviral activity against HIV with reverse transcriptase G190A mutant assessed as inhibition of viral replication; format: functional, organism-based; conditions: Human immunodeficiency virus 1
[15] = system: Human immunodeficiency virus; experiment: Antiviral activity against HIV with reverse transcriptase G190S mutant assessed as inhibition of viral replication; format: functional, organism-based; conditions: Human immunodeficiency virus 1
[16] = system: Human immunodeficiency virus; experiment: Antiviral activity against HIV with reverse transcriptase L100I/K103N double mutant assessed as inhibition of viral replication; format: functional, organism-based; conditions: Human immunodeficiency virus 1
[17] = system: Human immunodeficiency virus; experiment: Antiviral activity against HIV with reverse transcriptase K103N/Y181C double mutant assessed as inhibition of viral replication; format: functional, organism-based; conditions: Human immunodeficiency virus 1
[18] = system: Human immunodeficiency virus; experiment: Antiviral activity against HIV with reverse transcriptase K103N/G190A double mutant assessed as inhibition of viral replication; format: functional, organism-based; conditions: Human immunodeficiency virus 1
[19] = system: Human immunodeficiency virus; experiment: Antiviral activity against HIV with reverse transcriptase Y181C/G190A double mutant assessed as inhibition of viral replication; format: functional, organism-based; conditions: Human immunodeficiency virus 1
[20] = system: Human immunodeficiency virus; experiment: Antiviral activity against HIV with reverse transcriptase K103N/P225H double mutant assessed as inhibition of viral replication; format: functional, organism-based; conditions: Human immunodeficiency virus 1
[21] = system: Human immunodeficiency virus; experiment: Antiviral activity against HIV with reverse transcriptase K101E/G190A double mutant assessed as inhibition of viral replication; format: functional, organism-based; conditions: Human immunodeficiency virus 1
[22] = system: Human immunodeficiency virus; experiment: Antiviral activity against HIV with reverse transcriptase K101E/Y181C/G190A mutant assessed as inhibition of viral replication; format: functional, organism-based; conditions: Human immunodeficiency virus 1
[23] = system: Human immunodeficiency virus; experiment: Antiviral activity against HIV with reverse transcriptase K103N/Y181C/G190A mutant assessed as inhibition of viral replication; format: functional, organism-based; conditions: Human immunodeficiency virus 1
[24] = system: Human immunodeficiency virus; experiment: Antiviral activity against HIV with reverse transcriptase V106A/G190A/F227L mutant assessed as inhibition of viral replication; format: functional, organism-based; conditions: Human immunodeficiency virus 1
[25] = system: Human immunodeficiency virus; experiment: Antiviral activity against HIV with reverse transcriptase MDRC4 mutant assessed as inhibition of viral replication relative to wild type; format: functional
[26] = system: Human immunodeficiency virus; experiment: Antiviral activity against HIV with reverse transcriptase CNDO mutant assessed as inhibition of viral replication relative to wild type; format: functional
[27] = system: Human immunodeficiency virus; experiment: Antiviral activity against HIV with reverse transcriptase L100I mutant assessed as inhibition of viral replication relative to wild type; format: functional
[28] = system: Human immunodeficiency virus; experiment: Antiviral activity against HIV with reverse transcriptase K103N mutant assessed as inhibition of viral replication relative to wild type; format: functional
[29] = system: Human immunodeficiency virus; experiment: Antiviral activity against HIV with reverse transcriptase Y181C mutant assessed as inhibition of viral replication relative to wild type; format: functional
[30] = system: Human immunodeficiency virus; experiment: Antiviral activity against HIV with reverse transcriptase Y188L mutant assessed as inhibition of viral replication relative to wild type; format: functional
[31] = system: Human immunodeficiency virus; experiment: Antiviral activity against HIV with reverse transcriptase G190A mutant assessed as inhibition of viral replication relative to wild type; format: functional
[32] = system: Human immunodeficiency virus; experiment: Antiviral activity against HIV with reverse transcriptase G190S mutant assessed as inhibition of viral replication relative to wild type; format: functional
[33] = system: Human immunodeficiency virus; experiment: Antiviral activity against HIV with reverse transcriptase L100I/K103N double mutant assessed as inhibition of viral replication relative to wild type; format: functional
[34] = system: Human immunodeficiency virus; experiment: Antiviral activity against HIV with reverse transcriptase K103N/Y181C double mutant assessed as inhibition of viral replication relative to wild type; format: functional
[35] = system: Human immunodeficiency virus; experiment: Antiviral activity against HIV with reverse transcriptase K103N/G190A double mutant assessed as inhibition of viral replication relative to wild type; format: functional
[36] = system: Human immunodeficiency virus; experiment: Antiviral activity against HIV with reverse transcriptase Y181C/G190A double mutant assessed as inhibition of viral replication relative to wild type; format: functional
[37] = system: Human immunodeficiency virus; experiment: Antiviral activity against HIV with reverse transcriptase K103N/P225H double mutant assessed as inhibition of viral replication relative to wild type; format: functional
[38] = system: Human immunodeficiency virus; experiment: Antiviral activity against HIV with reverse transcriptase K101E/G190A double mutant assessed as inhibition of viral replication relative to wild type; format: functional
[39] = system: Human immunodeficiency virus; experiment: Antiviral activity against HIV with reverse transcriptase K101E/Y181C/G190A mutant assessed as inhibition of viral replication relative to wild type; format: functional
[40] = system: Human immunodeficiency virus; experiment: Antiviral activity against HIV with reverse transcriptase K103N/Y181C/G190A mutant assessed as inhibition of viral replication relative to wild type; format: functional
[41] = system: Human immunodeficiency virus; experiment: Antiviral activity against HIV with reverse transcriptase V106A/G190A/F227L mutant assessed as inhibition of viral replication relative to wild type; format: functional

SMILES: N#Cc1cc(Cl)cc(Oc2cc(OCc3n[nH]c4ncccc34)ccc2Cl)c1
- Ki [1]: 0.0001 µM
- Ki [2]: 0.0002 µM
- IC95 [3]: 0.01 µM
- IC95 [4]: 0.052 µM
- IC95 [5]: 0.015 µM
- IC95 [6]: 0.022 µM
- IC95 [7]: 0.053 µM
- IC50 [8]: 0.0051 µM
- IC50 [9]: 0.0011 µM
- IC50 [10]: 0.0007 µM
- IC50 [11]: 0.0016 µM
- IC50 [12]: 0.0031 µM
- IC50 [13]: 0.616 µM
- IC50 [14]: 0.0018 µM
- IC50 [15]: 0.0048 µM
- IC50 [16]: 0.0165 µM
- IC50 [17]: 0.0236 µM
- IC50 [18]: 0.0024 µM
- IC50 [19]: 0.0046 µM
- IC50 [20]: 0.0036 µM
- IC50 [21]: 0.0021 µM
- IC50 [22]: 0.0116 µM
- IC50 [23]: 0.0309 µM
- IC50 [24]: > 1 µM
- fold change (FC) [25]: 4.64
- fold change (FC) [26]: 1
- fold change (FC) [27]: 0.64
- fold change (FC) [28]: 1.45
- fold change (FC) [29]: 2.82
- fold change (FC) [30]: 560.18
- fold change (FC) [31]: 1.64
- fold change (FC) [32]: 4.36
- fold change (FC) [33]: 15
- fold change (FC) [34]: 21.45
- fold change (FC) [35]: 2.18
- fold change (FC) [36]: 4.18
- fold change (FC) [37]: 3.27
- fold change (FC) [38]: 1.91
- fold change (FC) [39]: 10.55
- fold change (FC) [40]: 28.09
- fold change (FC) [41]: >909

SMILES: O=C1Nc2ccc(Cl)cc2[C@@](C#CC2CC2)(C(F)(F)F)O1 [EFAVIRENZ]
- IC50 [8]: 0.008 µM
- IC50 [9]: 0.0005 µM
- IC50 [10]: 0.021 µM
- IC50 [11]: 0.0168 µM
- IC50 [12]: 0.0011 µM
- IC50 [13]: 0.124 µM
- IC50 [14]: 0.0036 µM
- IC50 [15]: 0.115 µM
- IC50 [16]: > 0.5 µM
- IC50 [17]: 0.0278 µM
- IC50 [18]: 0.141 µM
- IC50 [19]: 0.0077 µM
- IC50 [20]: 0.153 µM
- IC50 [21]: 0.0174 µM
- IC50 [22]: 0.106 µM
- IC50 [23]: > 0.5 µM
- IC50 [24]: > 0.5 µM
- fold change (FC) [25]: 16
- fold change (FC) [26]: 1
- fold change (FC) [27]: 42
- fold change (FC) [28]: 33.6
- fold change (FC) [29]: 2.2
- fold change (FC) [30]: 248.6
- fold change (FC) [31]: 7.2
- fold change (FC) [32]: 229
- fold change (FC) [33]: >454
- fold change (FC) [34]: 55.6
- fold change (FC) [35]: 281.4
- fold change (FC) [36]: 15.4
- fold change (FC) [37]: 306.2
- fold change (FC) [38]: 34.8
- fold change (FC) [39]: 213
- fold change (FC) [40]: >454
- fold change (FC) [41]: >454
